Results taken from ChEMBL document CHEMBL2062362, “Bioactive 3,4-seco-Triterpenoids from the Fruits of Acanthopanax sessiliflorus” (J Nat Prod, 2012).
pIC50: −log10 of the molar value.

Tests used:
HCT-116 = experiment: Cytotoxicity against human HCT116 cells by MTT assay; format: functional, cell-based
MCF7 = experiment: Cytotoxicity against human MCF7 cells by MTT assay; format: functional, cell-based
SK-BR-3 = experiment: Cytotoxicity against human SKBR3 cells by MTT assay; format: functional, cell-based
SK-OV-3 = experiment: Cytotoxicity against human SKOV3 cells by MTT assay; format: functional, cell-based
HeLa = experiment: Cytotoxicity against human HeLa cells by MTT assay; format: functional, cell-based
HepG2 = experiment: Cytotoxicity against human HepG2 cells by MTT assay; format: functional, cell-based
SK-MEL-5 = experiment: Cytotoxicity against human SK-MEL-5 cells by MTT assay; format: functional, cell-based
RAW264.7 = experiment: Antiinflammatory activity in mouse RAW264.7 cells assessed as inhibition of LPS-stimulated NO production pretreated for 30 mins before LPS challenge measured after 24 hrs by Griess reagent
[1] = Cytotoxicity against mouse RAW264.7 cells assessed as cell viability after 24 hrs by MTT assay; format: cell-based; set-up: concentration or dose not given beside the values; conditions: read-out: Activity
Outline: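 The same LPS-stimulated RAW 264.7 cultures (1 × 10⁴ cells/well) were pretreated with samples for 30 min, then given LPS at 1 μg/mL for 24 h. Viability was assessed by MTT reduction and expressed as a percentage of the LPS-only group. Data are means ± SD of three independent experiments.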

Structure (SMILES) | pIC50 (RAW264.7) | pIC50 (HCT-116) | pIC50 (MCF7) | pIC50 (SK-BR-3) | pIC50 (SK-OV-3) | pIC50 (HeLa) | pIC50 (HepG2) | pIC50 (SK-MEL-5) | viability at 24 h [1] [%]
C=C(C)[C@@H]1C[C@H](O)[C@]2(C(=O)O)CC[C@]3(C)[C@H](C[C@H]4OC(=O)C[C@@H](O)[C@]5(C)[C@@H]4[C@@]3(C)CC[C@H]5C(=C)C)[C@@H]12 | < 4.30 | < 5.00 | < 5.00 | < 5.00 | < 5.00 | < 5.00 | < 5.00 | < 5.00 | 
C=C(C)[C@@H]1C[C@H](O)[C@]2(C(=O)O)CC[C@]3(C)[C@H](C[C@@H](O)[C@@H]4[C@@]5(C)[C@@H](CC(=O)O)OC(C)(C)[C@@H]5CC[C@]43C)[C@@H]12 | < 4.30 | < 5.00 | < 5.00 | < 5.00 | < 5.00 | < 5.00 | < 5.00 | < 5.00 | 
C=C(C)[C@@H]1CC[C@]2(C(=O)O[C@@H]3O[C@H](CO[C@@H]4O[C@H](CO)[C@@H](O)[C@H](O)[C@H]4O)[C@@H](O)[C@H](O)[C@H]3O)CC[C@]3(C)[C@H](C[C@H]4OC(=O)C[C@@H](O)[C@]5(C)[C@@H]4[C@@]3(C)CC[C@H]5C(=C)C)[C@@H]12 | < 4.30 | < 5.00 | < 5.00 | < 5.00 | < 5.00 | < 5.00 | < 5.00 | < 5.00 | 
C=C(C)[C@@H]1C[C@H](O)[C@]2(C(=O)O[C@@H]3O[C@H](CO[C@@H]4O[C@H](CO)[C@@H](O[C@@H]5O[C@@H](C)[C@H](O)[C@@H](O)[C@H]5O)[C@H](O)[C@H]4O)[C@@H](O)[C@H](O)[C@H]3O)CC[C@]3(C)[C@H](C[C@H]4OC(=O)C[C@@H](O)[C@]5(C)[C@@H]4[C@@]3(C)CC[C@H]5C(=C)C)[C@@H]12 | < 4.30 | < 5.00 | < 5.00 | < 5.00 | < 5.00 | < 5.00 | < 5.00 | < 5.00 | 
C=C(C)[C@@H]1CC[C@]2(C(=O)O[C@@H]3O[C@H](CO[C@@H]4O[C@H](CO)[C@@H](O[C@@H]5O[C@@H](C)[C@H](O)[C@@H](O)[C@H]5O)[C@H](O)[C@H]4O)[C@@H](O)[C@H](O)[C@H]3O)CC[C@]3(C)[C@H](C[C@H]4OC(=O)C[C@@H](O)[C@]5(C)[C@@H]4[C@@]3(C)CC[C@H]5C(=C)C)[C@@H]12 [CHIISANOSIDE] | < 4.30 | > 5.00 | > 5.00 | > 5.00 | > 5.00 | < 5.00 | < 5.00 | > 5.00 | 
CC(=O)O[C@H]1C(=O)[C@@]2(C)[C@H]([C@H](OC(=O)c3ccccc3)[C@]3(O)C[C@H](OC(=O)[C@H](O)[C@@H](NC(=O)c4ccccc4)c4ccccc4)C(C)=C1C3(C)C)[C@]1(OC(C)=O)CO[C@@H]1C[C@@H]2O [PACLITAXEL] |  | 7.30 | 6.05 | 6.96 | 6.40 |  |  | 6.82 | 
N=C(N)NN [PIMAGEDINE] | 5.19 |  |  |  |  |  |  |  | 84.6

Continued, in another order:

pIC50 (RAW264.7) | Structure (SMILES) | pIC50 (HCT-116) | pIC50 (MCF7) | pIC50 (SK-BR-3) | pIC50 (SK-OV-3) | pIC50 (HeLa) | pIC50 (HepG2) | pIC50 (SK-MEL-5) | viability at 24 h [1] [%]
4.33 | C=C(C)[C@@H]1CC[C@]2(C(=O)O)CC[C@]3(C)[C@H](C[C@@H](O)[C@@H]4[C@@]5(C)[C@@H](CC(=O)OC)OC(C)(C)[C@@H]5CC[C@]43C)[C@@H]12 [ACANTHOSESSILIGENIN II] | < 5.00 | < 5.00 | < 5.00 | < 5.00 | < 5.00 | < 5.00 | < 5.00 | 91.1
4.95 | C=C(C)[C@@H]1C[C@H](O)[C@]2(C(=O)O)CC[C@]3(C)[C@H](CC[C@@H]4[C@@](C)(CCC(=O)OC)[C@H](C(=C)C)CC[C@]43C)[C@@H]12 [ACANTHOSESSILIGENIN I] | < 5.00 | < 5.00 | < 5.00 | < 5.00 | < 5.00 | < 5.00 | < 5.00 | 88.8
4.74 | C=C(C)[C@@H]1CC[C@]2(C(=O)O[C@@H]3O[C@H](CO)[C@@H](O)[C@H](O)[C@H]3O)CC[C@]3(C)[C@H](CC[C@@H]4[C@@](C)(CCC(=O)O)[C@H](C(=C)C)CC[C@]43C)[C@@H]12 [ACANTHOSESSILIOSIDE A] | < 5.00 | < 5.00 | < 5.00 | < 5.00 | < 5.00 | < 5.00 | < 5.00 | 93.5
4.69 | C=C(C)[C@@H]1CC[C@]2(C(=O)O[C@@H]3O[C@H](CO)[C@@H](O)[C@H](O)[C@H]3O)CC[C@]3(C)[C@H](C[C@@H](O)[C@@H]4[C@@]5(C)[C@@H](CC(=O)OC)OC(C)(C)[C@@H]5CC[C@]43C)[C@@H]12 [ACANTHOSESSILIOSIDE B] | < 5.00 | < 5.00 | < 5.00 | < 5.00 | < 5.00 | < 5.00 | < 5.00 | 93
< 4.30 | C=C(C)[C@@H]1C[C@H](O)[C@]2(C(=O)O[C@@H]3O[C@H](CO)[C@@H](O)[C@H](O)[C@H]3O)CC[C@]3(C)[C@H](C[C@@H](O)[C@@H]4[C@@]5(C)[C@@H](CC(=O)OC)OC(C)(C)[C@@H]5CC[C@]43C)[C@@H]12 [ACANTHOSESSILIOSIDE C] | < 5.00 | < 5.00 | < 5.00 | < 5.00 | < 5.00 | < 5.00 | < 5.00 | 
4.92 | C=C(C)[C@@H]1CC[C@]2(C(=O)O)CC[C@]3(C)[C@H](CC[C@@H]4[C@@]5(C)[C@@H](CC(=O)O[C@@H]6O[C@H](CO)[C@@H](O)[C@H](O)[C@H]6O)OC(C)(C)[C@@H]5CC[C@]43C)[C@@H]12 [ACANTHOSESSILIOSIDE D] | < 5.00 | < 5.00 | < 5.00 | < 5.00 | < 5.00 | < 5.00 | < 5.00 | 95.2
< 4.30 | C=C(C)[C@@H]1C[C@H](O)[C@]2(C(=O)O[C@@H]3O[C@H](CO)[C@@H](O)[C@H](O)[C@H]3O)CC[C@]3(C)[C@H](CC[C@@H]4[C@@]5(C)[C@@H](CC(=O)O)OC(C)(C)[C@@H]5CC[C@]43C)[C@@H]12 [ACANTHOSESSILIOSIDE E] | < 5.00 | < 5.00 | < 5.00 | < 5.00 | < 5.00 | < 5.00 | < 5.00 | 
< 4.30 | C=C(C)[C@@H]1C[C@H](O)[C@]2(C(=O)O[C@@H]3O[C@H](CO)[C@@H](O)[C@H](O)[C@H]3O)CC[C@]3(C)[C@H](C[C@H]4OC(=O)C[C@@H](O)[C@]5(C)[C@@H]4[C@@]3(C)CC[C@H]5C(=C)C)[C@@H]12 [ACANTHOSESSILIOSIDE F] | < 5.00 | < 5.00 | < 5.00 | < 5.00 | < 5.00 | < 5.00 | < 5.00 | 
